For 9 compounds, IC50 and Activity results are on record in ChEMBL document CHEMBL3044585, “Potent in vivo antifungal activity against powdery mildews of pregnane glycosides from the roots of Cynanchum wilfordii” (J Agric Food Chem, 2011).

Converted amounts (≈) assume the structure as drawn.

Assay [1] relates to Blumeria hordei. Description: Antifungal activity against Blumeria graminis f. sp. hordei assessed as control of barley powdery mildew treated 1 day before inoculation. In kind it is functional, organism-based. An outline of the steps: (§1)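 One-day protective test on barley against powdery mildew: plants treated 1 day before inoculation, with Tween 20 solution alone as the untreated reference. Pots in randomized complete block design, three replicates per treatment, experiment run twice. Infected leaf area (%) scored; % control = 100[(A − B)/A], A = infection on Tween 20-sprayed leaves, B = infection on treated leaves; reported ± standard deviation.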

Assay [2] relates to Podosphaera macularis. Description: Antifungal activity against Sphaerotheca humuli assessed as diseased fruits in strawberry powdery mildew at 4000 fold dilution (reference value: 62.2%). It counts as functional. An outline of the steps: (§2)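 Commercial greenhouse trial on strawberry cv. Janghee. Plots were 4 m long, with data taken from the middle 3 m. Sprays applied by hand-held sprayer until runoff, three times at 1-week intervals. Before each spray, ripe fruits were harvested and total and diseased fruits counted. Percentage of diseased fruits given as the mean of three replicates; disease-control percentage calculated relative to untreated control.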

The subject of assay [3] is Podosphaera macularis. Description: Antifungal activity against Sphaerotheca humuli assessed as control of strawberry powdery mildew at 4000 fold dilution. In kind it is functional. The method, boiled down: as §2
Assay [4] has as its system Blumeria hordei. Description: Antifungal activity against Blumeria graminis f. sp. hordei assessed as control of barley powdery mildew at 63 ug/mL treated 1 day before inoculation. In kind it is functional. An outline of the steps: as §1
The subject of assay [5] is Blumeria hordei. Description: Antifungal activity against Blumeria graminis f. sp. hordei assessed as control of barley powdery mildew at 16 ug/mL treated 1 day before inoculation. It counts as functional. The method, boiled down:
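Barley plants in pots treated with sample in Tween 20 solution and inoculated 1 day later (protective assay). Randomized complete block design, three replicates per treatment, experiment run twice. Infected leaf area (%) scored. % control = 100[(A−B)/A], where A is the infection area on leaves sprayed with Tween 20 solution alone; reported ± standard deviation.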

The mark [6] stands for this setting: Blumeria hordei, read-out: IC50.

Regarding `Cc1cc(O)c2c(c1)C(=O)c1cccc(O)c1C2=O` [CHRYSOPHANOL], the IC50 with Blumeria hordei [1] (setting [6]) worked out at 4.7 µg/mL (≈ 18.5 µM).

On to `CC(=O)c1c(C)cc2cccc(O)c2c1O` [NEPODIN], for which the IC50 in the assay on Blumeria hordei [1] (setting [6]) worked out at 20 µg/mL (≈ 92.5 µM).

With `NC(=O)OC[C@H](O)[C@@H](O)[C@H](N)C(=O)N[C@H](C(=O)O)[C@H]1O[C@@H](n2cc(CO)c(=O)[nH]c2=O)[C@H](O)[C@@H]1O` [POLYOXIN B], the concentration for half-maximal inhibition (IC50) with Blumeria hordei [1] (setting [6]) came out at 71.4 µg/mL (≈ 141 µM).

For the compound `CCCOC/C(=N\c1ccc(Cl)cc1C(F)(F)F)n1ccnc1` [TRIFLUMIZOLE], the Activity in the assay on Podosphaera macularis [2] was found to be 7.2%; in the assay on Podosphaera macularis [3] it was 89%.

`CO[C@H]1C[C@H](O[C@H]2[C@@H](OC)C[C@H](O[C@H]3CC[C@@]4(C)C(=CC[C@]5(O)[C@@H]4C[C@@H](OC(=O)/C=C(\C)C(C)C)[C@@]4(C)[C@]5(O)CC[C@]4(O)C(C)=O)C3)O[C@@H]2C)O[C@@H](C)[C@H]1O[C@H]1C[C@H](OC)[C@H](O[C@H]2C[C@@H](OC)[C@@H](O[C@@H]3O[C@H](CO)[C@@H](O[C@@H]4O[C@H](CO)[C@@H](O)[C@H](O)[C@H]4O)[C@H](O)[C@H]3O)[C@H](C)O2)[C@@H](C)O1` [WILFOSIDE C1GG]: the IC50 in the assay with Blumeria hordei [1] (setting [6]) was 28.3 µg/mL (≈ 20.4 µM). Further, the Activity in the assay on Blumeria hordei [4] was greater than 77%.

As to `CO[C@H]1C[C@H](O[C@H]2[C@@H](OC)C[C@H](O[C@H]3CC[C@@]4(C)C(=CC[C@]5(O)[C@@H]4C[C@@H](OC(=O)/C=C(\C)C(C)C)[C@@]4(C)[C@]5(O)CC[C@]4(O)C(C)=O)C3)O[C@@H]2C)O[C@@H](C)[C@H]1O[C@H]1C[C@H](OC)[C@H](O[C@H]2C[C@@H](OC)[C@@H](O[C@@H]3O[C@H](CO)[C@@H](O)[C@H](O)[C@H]3O)[C@H](C)O2)[C@@H](C)O1` [WILFOSIDE C1G], in the assay with Blumeria hordei [1] (setting [6]), the IC50 stood at 12.9 µg/mL (≈ 10.5 µM). Besides, the Activity with Blumeria hordei [5] is 78%; with Blumeria hordei [4], greater than 77%.

`CO[C@H]1C[C@H](O[C@H]2[C@@H](OC)C[C@H](O[C@H]3CC[C@@]4(C)C(=CC[C@]5(O)[C@@H]4C[C@@H](OC(=O)/C=C(\C)C(C)C)[C@@]4(C)[C@]5(O)CC[C@]4(O)C(C)=O)C3)O[C@@H]2C)O[C@@H](C)[C@H]1O[C@H]1C[C@H](OC)[C@H](O[C@H]2C[C@@H](OC)[C@@H](O)[C@H](C)O2)[C@@H](C)O1` [WILFOSIDE C1N]: the IC50 in the assay with Blumeria hordei [1] (setting [6]) turned out to be 3.24 µg/mL (≈ 3.04 µM). In addition, the figures for the Activity with Blumeria hordei [5] and with Blumeria hordei [4] were 95% and greater than 77%, respectively.

With `CO[C@H]1C[C@H](O[C@H]2[C@@H](OC)C[C@H](O[C@H]3CC[C@@]4(C)C(=CC[C@]5(O)[C@@H]4C[C@@H](OC(=O)/C=C/c4ccccc4)[C@@]4(C)[C@]5(O)CC[C@]4(O)C(C)=O)C3)O[C@@H]2C)O[C@@H](C)[C@H]1O[C@H]1C[C@H](OC)[C@H](O[C@H]2C[C@@H](OC)[C@@H](O[C@@H]3O[C@H](CO)[C@@H](O[C@@H]4O[C@H](CO)[C@@H](O)[C@H](O)[C@H]4O)[C@H](O)[C@H]3O)[C@H](C)O2)[C@@H](C)O1` [WILFOSIDE K1GG], the IC50 result in the assay on Blumeria hordei [1] is given as “Not Active”.

Consider `CO[C@H]1C[C@H](O[C@H]2[C@@H](OC)C[C@H](O[C@H]3CC[C@@]4(C)C(=CC[C@]5(O)[C@@H]4C[C@@H](OC(=O)/C=C/c4ccccc4)[C@@]4(C)[C@]5(O)CC[C@]4(O)C(C)=O)C3)O[C@@H]2C)O[C@@H](C)[C@H]1O[C@H]1C[C@H](OC)[C@H](O[C@H]2C[C@@H](OC)[C@@H](O)[C@H](C)O2)[C@@H](C)O1` [WILFOSIDE K1N], for which the IC50 entry with Blumeria hordei [1] is “Not Active”.
